In ChEMBL document CHEMBL3525967, “In vitro glucuronidation of the antibacterial triclocarban and its oxidative metabolites” (Drug Metab Dispos, 2012):

Experiments:
[1] = Drug metabolism in microsomes (unknown origin) assessed as retention time treated with 10 uM triclocarban by LC-UV-MS method; assay type: ADME, Microsome
[2] = Drug metabolism in B6C3F1 mouse liver microsomes assessed as glucuronidation incubated for 5 mins prior to UDPGA addition measured after 5 to 30 mins by LC-UV analysis; assay type: ADME
How it was run: (§1)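 Microsomes or Sf-9 Supersomes (5 µg protein in 200 µL 100 mM potassium phosphate pH 7.4) pre-treated with alamethicin on ice 15 min; substrate 10 µM final (2% DMSO), MgCl2 and saccharolactone 10 mM each; 5 min preincubation at 37 °C, then UDPGA to start. Samples taken at 5, 10, 15, 30 min (or 2, 5, 10, 15 min) into ACN with internal standard; LC-UV-ESI-MS/MS.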

[3] = Drug metabolism in human kidney microsomes assessed as glucuronidation incubated for 5 mins prior to UDPGA addition measured after 5 to 30 mins by LC-UV analysis; assay type: ADME; how it was run: as §1
[4] = molecular target: T1, UDP-glucuronosyltransferase 1A3 (Homo sapiens, UniProt P35503); assay: Drug metabolism assessed as human UGT1A3-mediated glucuronidation expressed in baculovirus infected insect sf9 cells incubated for 5 mins prior to UDPGA addition measured after 5 to 30 mins by LC-UV analysis; assay type: ADME; how it was run: as §1
T1 sequence (P35503 whole entry): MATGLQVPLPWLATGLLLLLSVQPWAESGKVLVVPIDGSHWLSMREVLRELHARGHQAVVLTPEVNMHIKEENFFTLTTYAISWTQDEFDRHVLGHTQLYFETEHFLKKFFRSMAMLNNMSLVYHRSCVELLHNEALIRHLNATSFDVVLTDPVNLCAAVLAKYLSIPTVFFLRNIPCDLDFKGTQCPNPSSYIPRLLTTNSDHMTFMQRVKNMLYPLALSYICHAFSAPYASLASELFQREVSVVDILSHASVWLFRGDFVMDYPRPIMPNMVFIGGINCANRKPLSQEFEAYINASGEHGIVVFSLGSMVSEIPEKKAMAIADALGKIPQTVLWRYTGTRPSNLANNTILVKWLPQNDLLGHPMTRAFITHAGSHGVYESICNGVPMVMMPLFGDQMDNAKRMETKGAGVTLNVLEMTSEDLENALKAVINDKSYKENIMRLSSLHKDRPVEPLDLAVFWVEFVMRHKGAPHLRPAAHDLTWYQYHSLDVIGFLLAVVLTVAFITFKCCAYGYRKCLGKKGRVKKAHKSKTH

[5] = molecular target: T2, UDP-glucuronosyltransferase 1A9 (Homo sapiens, UniProt O60656); assay: Drug metabolism assessed as human UGT1A9-mediated glucuronidation expressed in baculovirus infected insect sf9 cells incubated for 5 mins prior to UDPGA addition measured after 5 to 30 mins by LC-UV analysis; assay type: ADME; how it was run: as §1
T2 sequence (O60656 whole entry): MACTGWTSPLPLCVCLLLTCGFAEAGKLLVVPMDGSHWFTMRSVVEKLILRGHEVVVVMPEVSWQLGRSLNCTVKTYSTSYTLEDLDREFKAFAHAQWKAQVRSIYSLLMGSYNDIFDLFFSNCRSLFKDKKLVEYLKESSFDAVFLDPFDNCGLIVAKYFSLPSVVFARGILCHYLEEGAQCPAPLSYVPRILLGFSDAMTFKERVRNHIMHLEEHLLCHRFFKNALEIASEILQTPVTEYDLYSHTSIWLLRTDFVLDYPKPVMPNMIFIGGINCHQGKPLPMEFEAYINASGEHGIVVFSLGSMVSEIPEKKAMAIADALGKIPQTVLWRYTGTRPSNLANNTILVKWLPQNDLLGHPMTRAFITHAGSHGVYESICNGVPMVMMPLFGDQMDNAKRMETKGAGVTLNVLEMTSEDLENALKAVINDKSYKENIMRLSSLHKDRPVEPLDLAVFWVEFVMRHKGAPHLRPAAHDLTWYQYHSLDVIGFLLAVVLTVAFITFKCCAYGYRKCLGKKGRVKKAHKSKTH

[6] = molecular target: T3, UDP-glucuronosyltransferase 1A10 (Homo sapiens, UniProt Q9HAW8); assay: Drug metabolism assessed as human UGT1A10-mediated glucuronidation expressed in baculovirus infected insect sf9 cells incubated for 5 mins prior to UDPGA addition measured after 5 to 30 mins by LC-UV analysis; assay type: ADME; how it was run: as §1
T3 sequence (Q9HAW8 whole entry): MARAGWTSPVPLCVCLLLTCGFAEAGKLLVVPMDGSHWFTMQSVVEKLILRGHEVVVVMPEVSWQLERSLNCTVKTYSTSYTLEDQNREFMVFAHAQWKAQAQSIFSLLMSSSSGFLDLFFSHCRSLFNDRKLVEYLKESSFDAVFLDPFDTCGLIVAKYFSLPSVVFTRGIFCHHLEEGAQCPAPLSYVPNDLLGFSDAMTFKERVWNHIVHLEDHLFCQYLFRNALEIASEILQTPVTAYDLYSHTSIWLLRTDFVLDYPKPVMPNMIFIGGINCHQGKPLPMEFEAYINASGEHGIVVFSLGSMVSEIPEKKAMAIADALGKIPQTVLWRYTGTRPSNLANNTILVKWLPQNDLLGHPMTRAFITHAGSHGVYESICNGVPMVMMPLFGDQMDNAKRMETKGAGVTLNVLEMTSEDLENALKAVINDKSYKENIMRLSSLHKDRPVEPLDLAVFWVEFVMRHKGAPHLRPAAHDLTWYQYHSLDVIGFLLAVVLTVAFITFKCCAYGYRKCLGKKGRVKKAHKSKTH

[7] = molecular target: T4, UDP-glucuronosyltransferase 2B7 (Homo sapiens, UniProt P16662); assay: Drug metabolism assessed as human UGT2B7-mediated glucuronidation expressed in baculovirus infected insect sf9 cells incubated for 5 mins prior to UDPGA addition measured after 5 to 30 mins by LC-UV analysis; assay type: ADME; how it was run: as §1
T4 sequence (P16662 whole entry): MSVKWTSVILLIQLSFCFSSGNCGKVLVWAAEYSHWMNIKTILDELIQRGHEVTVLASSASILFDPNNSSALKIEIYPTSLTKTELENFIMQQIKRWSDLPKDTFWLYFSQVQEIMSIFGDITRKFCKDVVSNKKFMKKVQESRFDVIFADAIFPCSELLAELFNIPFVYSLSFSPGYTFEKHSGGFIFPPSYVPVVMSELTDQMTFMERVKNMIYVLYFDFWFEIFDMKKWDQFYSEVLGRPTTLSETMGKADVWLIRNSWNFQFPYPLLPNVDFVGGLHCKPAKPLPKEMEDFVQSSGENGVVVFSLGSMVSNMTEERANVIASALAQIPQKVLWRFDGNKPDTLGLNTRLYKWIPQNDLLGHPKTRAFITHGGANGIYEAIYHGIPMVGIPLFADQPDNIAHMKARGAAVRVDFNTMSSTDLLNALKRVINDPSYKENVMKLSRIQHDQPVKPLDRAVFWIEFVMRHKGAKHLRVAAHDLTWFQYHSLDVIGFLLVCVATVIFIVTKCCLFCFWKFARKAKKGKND

Retention_time [1] [min]	Drug metabolism [2] [pmol/min/mg]	Drug metabolism [3] [pmol/min/mg]	Drug metabolism [4] [pmol/min/mg]	Drug metabolism [5] [pmol/min/mg]	Drug metabolism ([6]; BLD = below limit of detection)	Drug metabolism [7]	Drug metabolism [6] [pmol/min/mg]	Drug metabolism ([7]; BLD = below limit of detection)	Structure (SMILES)
4.61	14700	4200	540	840	BLD	metabolite_not_detected	–	–	O=C(Nc1ccc(Cl)c(O)c1)Nc1ccc(Cl)c(Cl)c1
6.81	2600	5600	390	1200	–	–	210	BLD	O=C(Nc1ccc(Cl)c(Cl)c1)Nc1ccc(Cl)cc1O
7.45	7900	7700	410	2400	–	–	280	BLD	O=C(Nc1ccc(Cl)cc1)Nc1cc(Cl)c(Cl)cc1O
